# Results published in ChEMBL document CHEMBL2331230, “Synthesis, anticancer and antioxidant activities of 2,4,5-trimethoxy chalcones and analogues from asaronaldehyde: structure-activity relationship” (Eur J Med Chem, 2013).
# Experiments:
# MCF7 = assay: Cytotoxicity against human MCF7 cells assessed as growth inhibition after 72 hrs by MTT assay; assay type: functional, cell-based; settings: MCF7, 72 h
# Outline: (§1)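 Cells grown in DMEM with 10% FBS, seeded at 10,000 per well, and treated after 24 h with a concentration series ending at […]; pristimerin as positive control. After 72 h, MTT (5 mg/ml) added for 3 h. Formazan dissolved in DMSO, read at 570 nm. IC50 is the concentration giving 50% growth inhibition; mean ± S.D. of three tests in triplicate.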
# [1] = Antioxidant activity in rat erythrocytes assessed as inhibition of phenyl hydrazine-induced haemolysis after 1 hr; assay type: functional, cell-based; settings: erythrocyte
# Outline: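 20% PCV erythrocyte suspension made from rat blood. Samples at various concentrations combined with 0.5 mM phenyl hydrazine and erythrocyte suspension in phosphate buffered saline (3 ml total). Incubated 37 °C for 1 h, centrifuged 1000 g for 10 min, supernatant absorbance at 540 nm. α-Tocopherol as positive control.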
# SW982 = assay: Cytotoxicity against human SW982 cells assessed as growth inhibition after 72 hrs by MTT assay; assay type: functional, cell-based; settings: SW982, 72 h; outline: as §1
# [2] = system: Radical scavenging activity; assay: Antioxidant activity assessed as DPPH free radical scavenging activity after 15 mins by spectrophotometric analysis; assay type: functional
# Outline: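 Test samples at several concentrations mixed with stock DPPH (final concentration not stated), made up to 3 ml in methanol, incubated 15 min. Absorbance at 517 nm read against a sample-free blank. Ascorbic acid at various concentrations as standard. Values are means of triplicates from three independent experiments.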
# HeLa = assay: Cytotoxicity against human HeLa cells assessed as growth inhibition after 72 hrs by MTT assay; assay type: functional, cell-based; outline: as §1
# [3] = Antioxidant activity assessed as nitric oxide scavenging activity after 2.5 hrs by Griess assay; assay type: functional
# Outline: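 Sodium nitroprusside, 10 mM in phosphate saline buffer pH 7.4, added to samples at various concentrations and held 2.5 h at room temperature. Nitrite detected with Griess reagent at 546 nm against a blank. Inhibition (%) = (1 − A1/A0)×100, with A0 the control. Ascorbic acid as standard. Means of triplicates from three independent experiments.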
compound,measurement,setting,value
COc1cc(OC)c(OC)cc1/C=C/C(=O)c1ccc(Br)cc1,IC50,MCF7,18.3 µM
same,IC50,[1],2.3 µg/mL
same,IC50,SW982,38.2 µM
same,IC50,[2],4.318 µg/mL
same,IC50,HeLa,31.7 µM
same,IC50,[3],2.224 µg/mL
COc1cc(OC)c(OC)cc1/C=C/C(=O)c1cc(Cl)ccc1O,IC50,MCF7,> 150 µM
same,IC50,[1],2.233 µg/mL
same,IC50,SW982,> 150 µM
same,IC50,[2],5.073 µg/mL
same,IC50,HeLa,> 150 µM
same,IC50,[3],2.32 µg/mL
COc1cc(OC)c(OC)cc1/C=C/C(=O)c1cc(OC(C)=O)ccc1OC(C)=O,IC50,MCF7,63.7 µM
same,IC50,[1],2.327 µg/mL
same,IC50,SW982,78.5 µM
same,IC50,[2],4.65 µg/mL
same,IC50,HeLa,57.9 µM
same,IC50,[3],2.37 µg/mL
COc1cc(OC)c(-c2oc3ccc(O)cc3c(=O)c2O)cc1OC,IC50,MCF7,> 150 µM
same,IC50,[1],2.154 µg/mL
same,IC50,SW982,> 150 µM
same,IC50,[2],4.496 µg/mL
same,IC50,HeLa,> 150 µM
same,IC50,[3],2.33 µg/mL
O=C1O[C@H]([C@@H](O)CO)C(O)=C1O [ASCORBIC ACID],IC50,[2],3.039 µg/mL
same,IC50,[3],2.632 µg/mL
COc1cc(OC)c(-c2cc(=O)c3cc(Cl)ccc3o2)cc1OC,IC50,MCF7,> 150 µM
same,IC50,[1],2.125 µg/mL
same,IC50,SW982,> 150 µM
same,IC50,[2],4.973 µg/mL
same,IC50,HeLa,> 150 µM
same,IC50,[3],2.145 µg/mL
COc1cc(OC)c(OC)cc1/C=C/C(=O)c1ccc(O)cc1,IC50,MCF7,182 µM
same,IC50,[1],2.285 µg/mL
same,IC50,SW982,155 µM
same,IC50,[2],4.293 µg/mL
same,IC50,[3],2.502 µg/mL
COc1cc(OC)c(-c2cc(=O)c3cc(O)ccc3o2)cc1OC,IC50,MCF7,> 150 µM
same,IC50,[1],2.141 µg/mL
same,IC50,SW982,> 150 µM
same,IC50,[2],4.487 µg/mL
same,IC50,HeLa,> 150 µM
same,IC50,[3],2.142 µg/mL
COc1cc(OC)c(OC)cc1/C=C/C(=O)c1cc(OCc2ccccc2)cc(OCc2ccccc2)c1,IC50,MCF7,23.3 µM
same,IC50,[1],2.167 µg/mL
same,IC50,SW982,69.9 µM
same,IC50,[2],5.002 µg/mL
same,IC50,HeLa,26.9 µM
same,IC50,[3],2.092 µg/mL
COc1cc(OC)c(OC)cc1/C=C/C(=O)c1ccc(Cl)c([N+](=O)[O-])c1,IC50,MCF7,16.4 µM
same,IC50,[1],2.151 µg/mL
same,IC50,SW982,20.6 µM
same,IC50,[2],4.472 µg/mL
same,IC50,HeLa,16.5 µM
same,IC50,[3],1.99 µg/mL
COc1cc(OC)c(OC)cc1/C=C/C(=O)c1ccc(C)cc1,IC50,MCF7,33 µM
same,IC50,[1],2.236 µg/mL
same,IC50,SW982,81.1 µM
same,IC50,[2],4.325 µg/mL
same,IC50,HeLa,42.2 µM
same,IC50,[3],2.181 µg/mL
COc1cc(OC)c(-c2cc(=O)c3ccc(O)cc3o2)cc1OC,IC50,MCF7,> 150 µM
same,IC50,[1],2.147 µg/mL
same,IC50,SW982,> 150 µM
same,IC50,[2],4.808 µg/mL
same,IC50,HeLa,> 150 µM
same,IC50,[3],2.273 µg/mL
COC(=O)[C@]1(C)CC[C@]2(C)CC[C@]3(C)C4=CC=C5C(=CC(=O)C(O)=C5C)[C@]4(C)CC[C@@]3(C)[C@@H]2C1 [PRISTIMERIN],IC50,MCF7,0.87 µM
same,IC50,SW982,1.28 µM
same,IC50,HeLa,3.42 µM
COc1cc(OC)c(-c2oc3ccc(Cl)cc3c(=O)c2O)cc1OC,IC50,MCF7,> 150 µM
same,IC50,[1],2.144 µg/mL
same,IC50,SW982,> 150 µM
same,IC50,[2],4.68 µg/mL
same,IC50,HeLa,> 150 µM
same,IC50,[3],2.106 µg/mL
COc1cc(C(=O)/C=C/c2cc(OC)c(OC)cc2OC)ccc1O,IC50,MCF7,95.5 µM
same,IC50,[1],2.163 µg/mL
same,IC50,SW982,> 150 µM
same,IC50,[2],4.31 µg/mL
same,IC50,HeLa,> 150 µM
same,IC50,[3],2.462 µg/mL
